{"source": "paper PMC4955388", "about": "(Bioorganic & medicinal chemistry letters, 2016)", "key": {"[1]": {"assay": "Intrinsic clearance in rat hepatic microsomes and predicted hepatic clearance", "assay_type": "in vitro ADME", "settings": "for CLint scaled at 1 µM: rat, liver microsomes; for Rat CLHEP (predicted hepatic clearance): calculated from rat microsomal CLINT"}, "[2]": {"assay_type": "in vivo, rat", "settings": "1 h; for Concentration, Plasma HPV: hepatic portal vein", "summary_of_the_method": "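Rats received 10 mg/kg test compound orally, with vehicle or co-dosed with 1-aminobenzotriazole, a pan-irreversible cytochrome P450 inhibitor. At 1 h, concentrations were measured in systemic plasma, hepatic portal vein plasma and brain.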"}, "[3]": {"settings": "po 10 mg/kg with vehicle (no ABT)"}}, "note": "Where two headings read alike, the source gives them in different places.", "data": [{"smiles": "Cc1ccc(S(=O)(=O)n2ccc(NC(=O)c3ccccn3)c2)cc1C", "note": "[11r, N-(1-((3,4-Dimethylphenyl)sulfonyl)-1H-pyrrol-3-yl)picolinamide]", "values": [{"measurement": "CLint scaled at 1 µM", "setting": "[1]", "value": 293, "unit": "mL/min/kg"}]}, {"smiles": "Cc1cc(S(=O)(=O)n2ccc(NC(=O)c3ccccn3)c2)ccc1Cl", "note": "[11t]", "values": [{"measurement": "Rat CLHEP (predicted hepatic clearance)", "setting": "[1]", "value": 68.6, "unit": "mL/min/kg"}, {"measurement": "CLint scaled at 1 µM", "setting": "[1]", "value": 3440, "unit": "mL/min/kg"}, {"measurement": "Concentration, Brain", "setting": "[2]; po 10 mg/kg co-dosed with ABT", "value": "175.5 ng/mg or g"}, {"measurement": "Concentration, Plasma systemic", "setting": "[2]; po 10 mg/kg co-dosed with ABT", "value": "198.5 ng/mg or g"}, {"measurement": "Concentration, Plasma HPV", "setting": "[2]; po 10 mg/kg co-dosed with ABT", "value": "764.5 ng/mg or g"}, {"measurement": "Concentration, Brain", "setting": "[2]; [3]", "value": "8.1 ng/mg or g"}, {"measurement": "Concentration, Plasma systemic", "setting": "[2]; [3]", "value": "7.4 ng/mg or g"}, {"measurement": "Concentration, Plasma HPV", "setting": "[2]; [3]", "value": "731 ng/mg or g"}]}, {"smiles": "Cc1ccc(S(=O)(=O)n2cc(NC(=O)c3ccccn3)cn2)cc1C", "note": "[11s]", "values": [{"measurement": "Rat CLHEP (predicted hepatic clearance)", "setting": "[1]", "value": 68.7, "unit": "mL/min/kg"}, {"measurement": "CLint scaled at 1 µM", "setting": "[1]", "value": 3800, "unit": "mL/min/kg"}]}, {"smiles": "Cc1ccc(S(=O)(=O)n2ccc(NC(=O)c3ccccn3)c2)cc1", "note": "[11l]", "values": [{"measurement": "Rat CLHEP (predicted hepatic clearance)", "setting": "[1]", "value": 68.2, "unit": "mL/min/kg"}, {"measurement": "CLint scaled at 1 µM", "setting": "[1]", "value": 2700, "unit": "mL/min/kg"}]}, {"smiles": "O=C(Nc1ccn(S(=O)(=O)c2ccc(Cl)cc2)c1)c1ccccn1", "note": "[11o]", "values": [{"measurement": "Rat CLHEP (predicted hepatic clearance)", "setting": "[1]", "value": 65.9, "unit": "mL/min/kg"}, {"measurement": "CLint scaled at 1 µM", "setting": "[1]", "value": 1130, "unit": "mL/min/kg"}]}, {"smiles": "Cc1cccc(S(=O)(=O)n2ccc(NC(=O)c3ccccn3)c2)c1", "note": "[11m]", "values": [{"measurement": "Rat CLHEP (predicted hepatic clearance)", "setting": "[1]", "value": 68.8, "unit": "mL/min/kg"}, {"measurement": "CLint scaled at 1 µM", "setting": "[1]", "value": 4040, "unit": "mL/min/kg"}]}]}
